Assay outcomes: PubChem BioAssay, several laboratories
In the library only some 2.6% were active in any assay of this set; here they are far more common.
CHT inh – inhibitors of human choline transporter CHT | CHT-expressing cells, membrane potential dye, choline response; hits give low values | B-score at 10 µM | High affinity choline transporter 1 (Homo sapiens), Q9GZV3 | hit rate 0.86% among 310,000;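 active = B-score over 3 SD under the library average, and starting fluorescence ratio not unusually high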;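 note: choline stimulus applied at its EC90 after an EC20 pre-addition; B-score computed on integrated fluorescence ratio after choline addition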
Target sequence (Q9GZV3 whole entry, looked up): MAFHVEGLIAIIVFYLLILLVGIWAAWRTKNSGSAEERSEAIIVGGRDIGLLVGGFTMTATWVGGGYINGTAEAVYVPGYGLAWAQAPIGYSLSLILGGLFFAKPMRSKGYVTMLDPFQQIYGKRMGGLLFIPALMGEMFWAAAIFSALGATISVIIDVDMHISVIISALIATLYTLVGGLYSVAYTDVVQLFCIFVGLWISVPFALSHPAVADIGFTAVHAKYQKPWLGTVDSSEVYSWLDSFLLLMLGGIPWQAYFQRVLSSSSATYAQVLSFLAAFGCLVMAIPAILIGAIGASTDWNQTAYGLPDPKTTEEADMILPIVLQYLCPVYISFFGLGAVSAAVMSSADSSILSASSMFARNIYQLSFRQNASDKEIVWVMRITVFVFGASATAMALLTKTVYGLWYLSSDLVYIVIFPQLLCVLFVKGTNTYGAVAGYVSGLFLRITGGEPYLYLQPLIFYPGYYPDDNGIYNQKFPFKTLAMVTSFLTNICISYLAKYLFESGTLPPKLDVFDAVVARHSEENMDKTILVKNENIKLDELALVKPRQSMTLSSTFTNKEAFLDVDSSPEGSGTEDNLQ
PolyA inhibitor – polyadenylation inhibitors in yeast reporter cells, primary screen, luminescence, S. cerevisiae. S. cerevisiae SKY197-pL101 polyadenylation reporter, beta-gal luminescence; efflux-impaired pdr1/pdr3 knockout yeast; score 100 = 6 SD above DMSO. activity score, % at 12 µM. hit rate 0.02% among 300,000;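 active = lowest replicate activity score at least 50, where 100 means six control SD above control mean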;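 note: yeast exposed to compound for 9 h at 30 °C; higher score means more reporter readthrough which indicates perturbed polyadenylation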
CHT PAM – CHT positive allosteric modulators, primary screen, cell-based, membrane potential dye, choline EC20 | High affinity choline transporter 1 (Homo sapiens), Q9GZV3 | CHT-expressing cells; hits give high values; LV-AA mutant CHT in HEK293 cells | B-score at 10 µM | hit rate 0.49% among 310,000 | AID 488977, 2010;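 active = initial fluorescence not abnormally high and integrated response B-score, plate-corrected, over 3 SD above library mean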
T cruzi repl – inhibitors of intracellular T. cruzi growth, primary screen, luminescence, NIH3T3 host cells. T. cruzi beta-gal in NIH3T3, 90 h. inhibition, % (test concentration not listed). hit rate 1.4% among 300,000. AID 1885, 2009;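 active = mean inhibition across valid replicates above about 55%, limit read from the data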;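 note: signal also drops with host cell toxicity which is not excluded here; 0% = plate median of DMSO wells and 100% = zero luminescence signal; higher percent means less beta-gal luminescence so fewer parasites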
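System: NIH/3T3 fibroblasts plus reporter T. cruzi. Medium: DMEM plus 2% FBS. Probe or stimulus: 5000 reporter trypomastigotes per well. Compound: single 50 nL compound addition per well in DMSO. Incubation: co-culture of at least 90 h after 3 h attachment. Detection: GalScreen β-gal luminescence, detergent lysis, 60 min. Evaluation: parasite load inhibition, %.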
CHT block conf – CHT inhibitors, confirmation, cell-based, membrane potential dye, duplicate; shares compounds with CHT inh; CHT-expressing cells, choline membrane potential dye; LV-to-AA substituted CHT, HEK293 cells; CHT activity remaining % of control (hits give low values), % at 10 µM; hit rate 70% among 2,400;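 active = choline transporter activity left, mean of duplicates at 10 µM, below buffer-only control mean minus 3 SD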;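 note: depolarization triggered by choline at its EC90 following an EC20 pre-addition; 0% = hemicholinium-3 full block and 100% = buffer-only control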
HEK293 MPD ctr – membrane potential effects in parental HEK293, counter-screen for CHT inhibitor project, cell-based, membrane potential dye; shares compounds with CHT inh; membrane potential ratio readout (active if shifted either direction beyond buffer ±3SD; no single direction) at 10 µM; choline response; active = decrease or increase beyond buffer ±3SD; hit rate 4% among 2,400;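 note: parental cells lack the transporter so any hit is non-specific; ratio is peak minus trough fluorescence over baseline after EC90 choline challenge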
* hit, by the source's call; i = inactive; ? = inconclusive; . = not tested or not shown.

SMILES	CHT inh	PolyA inhibitor	CHT PAM	T cruzi repl	CHT block conf	HEK293 MPD ctr
O=C(CCc1cccc(Cl)c1)N1CCCC(Nc2ccccc2)C1 (stereo not given)	i	-17	i	30	.	.
COc1ccc(CNC(=O)CSc2nc(-c3ccccc3)cc(-c3cccs3)c2C#N)cc1	i	1	i	-5	.	.
Cc1ccc(C(=O)C[n+]2cc(Br)cc(Br)c2)cc1	-13*	-5	i	2	21%*	i
COCCN(C(=O)CSc1nnc(-c2ccc(C)c(C)c2)o1)c1c(N)n(CC(C)C)c(=O)[nH]c1=O	-6.3*	-5	i	-1	19%*	i
COc1ccc(CN(C(=O)CSc2nnc(-c3ccccc3C)o2)c2ccc(F)cc2)cc1	i	-13	i	16	.	.
CCOC(=O)C(Cc1ccccc1)NC(=O)CCCC(=O)c1ccccc1 (stereo not given)	-5.9*	-1	i	-3	45%*	i
O=C(CCl)c1ccc2c(c1)CCN2C(=O)C1CC1	i	-14	i	19	.	.
CSc1ncc(C(=O)Nc2ccc(C(C)=O)cc2)c(-c2ccccc2)n1	i	-6	i	14	.	.
Cc1ccc(SC(CC(=O)c2ccc(C)cc2)C(=O)O)cc1 (stereo not given)	i	-8	i	-17	.	.
CCOC(=O)c1c(NC(=O)CCl)sc(CN(C)C)c1-c1ccccc1	i	-7	i	-1	.	.
Cc1nn(-c2ccccc2)c(N2CCCC2)c1/C=N/NC(=O)c1cc(-c2ccccn2)nc2ccccc12	i	2	i	4	.	.
NC(=O)CC(NC(=O)c1ccccc1)c1ccc(N2CCc3ccccc3C2)c([N+](=O)[O-])c1 (stereo not given)	-9.5*	7	i	-25	18%*	i
NC(=O)C[n+]1cccc2ccccc21	i	15	i	-7	.	.
Cc1c(Cl)cccc1NCC(=O)NN=C1CCCC1	-5.1*	16	i	-12	48%*	i
CCc1cccc(C)c1NC(=O)c1ccc(CN2CCc3ccccc3C2)cc1	-5.4*	3	i	-10	71%*	i
CC#CCN(CC#CC)S(=O)(=O)c1ccc(-n2cnnn2)c(OC)c1	-6.8*	-9	i	-4	59%*	i
Cc1ccc(OCCCCn2ccnc2)c([N+](=O)[O-])c1	i	10	i	23	.	.
Cc1cc(C)nc(SCc2cc(=O)c(OC(=O)c3cc([N+](=O)[O-])ccc3Cl)co2)n1	-7.4*	11	i	-4	28%*	i
COc1ccc(C(C(=O)NC2CCCCC2)N(CC2CCCO2)C(=O)C2COc3ccccc3O2)cc1OC (stereo not given)	-5.9*	6	i	3	i	i
CN(C(=O)c1cc(S(=O)(=O)N2CCCCC2)c[nH]1)C1CCCCC1	-5.1*	-11	i	11	i	i
CCCn1c(=N)n(CC(=O)C(C)(C)C)c2ccccc21	i	11	i	7	.	.
Cc1cccc2c(=O)cc(C)n(Cc3ccccc3)c12	i	-23	i	4	.	.
Cc1cc(C)cc(-n2ncc3c2CCCC3NC(=O)CCN2Cc3ccccc3C2=O)c1 (stereo not given)	i	24	i	6	.	.
O=c1cc(-c2ccccc2)c2c(O)cc(O)cc2o1	-5*	2	i	3	50%*	i
Cc1ccc(N2NC(=O)/C(=C\c3cc4c(cc3[N+](=O)[O-])OCO4)C2=O)cc1C	-5*	2	i	7	42%*	i
SMILES	CHT inh	PolyA inhibitor	CHT PAM	T cruzi repl	CHT block conf	HEK293 MPD ctr
COC(=O)c1ccc(C)c(NS(=O)(=O)c2ccc(C)c([N+](=O)[O-])c2)c1	i	-7	i	4	.	.
CCC(Oc1ccccc1)C(=O)Nc1nnc(C(F)(F)F)s1 (stereo not given)	-5.1*	.	i	.	i	i
O=C(NCCCN1CCOCC1)c1ccc2c(c1)N(Cc1cccc(Cl)c1)C(=O)c1ccccc1S2=O (stereo not given)	i	-2	i	7	.	.
CC1CCN(CC(=O)Nc2cccc(C(=O)Nc3cccc(C(F)(F)F)c3)c2)CC1	-6.4*	11	i	41	44%*	i
CC1=NOC(=O)/C1=C/c1ccc(O)c(Br)c1	-9.6*	-13	i	-6	21%*	i
O=C(O)c1ccc(/C=N\Nc2ccc(S(=O)(=O)N3CCOCC3)cc2[N+](=O)[O-])cc1	i	-8	i	-6	.	.
Fc1ccc(-c2nc3c(-c4ccccc4)cnn3cc2CCN2CCOCC2)cc1	-10*	-13	i	14	22%*	i
Cc1ccc(CNS(=O)(=O)c2ccc(CN3C(=O)c4cccnc4C3=O)s2)o1	i	9	i	-2	.	.
COc1ccccc1NS(=O)(=O)c1cc(NC(=O)C2CC2)ccc1N1CCOCC1	i	13	i	5	.	.
CSCc1ccc(C(=O)NC(C)c2ccc(-n3ccnc3)cc2)cc1 (stereo not given)	i	2	i	12	.	.
CCCC(=O)Nc1cccc(NC(=O)c2ccc([N+](=O)[O-])cc2Cl)c1	-6.6*	?	i	22	61%*	i
COc1cc(NS(=O)(=O)c2ccc(NC(=O)c3ccc(Cl)cc3Cl)cc2)ncn1	-9.3*	-13	i	5	27%*	i
O=C(/C=C/c1ccc([N+](=O)[O-])s1)N1CCCCC1	i	-10	i	0	.	.
COc1ccc(NC(=O)COC(=O)CCOc2ccccc2C)cc1Cl	i	-17	i	-11	.	.
CC(C)C(NC(=O)c1ccccc1Br)c1ccccc1 (stereo not given)	-5.3*	5	i	-4	i	i
COc1ccc(C(C(=O)NC(C)(C)C)N(Cc2cccnc2)C(=O)CCC(=O)Nc2cc(C)on2)cc1 (stereo not given)	i	-1	i	-12	.	.
CCc1cccc(NC(=O)CNC(=O)N2CC(=O)Nc3ccccc32)c1	i	-21	i	6	.	.
Cc1ccc(NC(=S)Nc2ccc3[nH]c(=O)[nH]c3c2)cc1C	-6.9*	19	i	-4	63%*	i
CCOC(=O)COc1ccc(S(=O)(=O)NCc2ccco2)cc1	-7.6*	5	i	-12	i	i
